Laboratory results: paper PMC5161575 (Nature, 2016)
Where two headings read alike, the source gives them in different places.

Key:
[1] = target: KSR2 in purified KSR2-MEK1 complexes (Homo sapiens, UniProt Q6VAB6); assay: ATP^biotin probe-labelling competition; assay type: binding
[2] = tested on: KSR-stimulated MEK and ERK phosphorylation in 293H cells; assay: KSR-driven MAPK signalling reconstitution; assay type: cell-based; conditions: 5 μM, 2 h
[3] = target: MEK phosphorylation by BRAF or CRAF (Homo sapiens, UniProt Q6VAB6); assay: RAF phosphorylation assay of KSR2-MEK1 or MEK1 in vitro; assay type: biochemical; conditions: KSR2-MEK1; compound 1 μM
[4] = tested on: MEK phosphorylation by BRAF or CRAF; assay: as above; assay type: biochemical; conditions: KSR absent or KSR2(A690F) mutant; compound 1 μM
[5] = tested on: BRAF(V600E)-induced MAPK activation in 293H cells; assay: BRAF; assay type: cell-based; conditions: 5 μM, 2 h
Procedure, shortened: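 They were then exposed for 2 h to DMSO or 5μM test compound, alongside a reference RAF inhibitor. Cells were collected and western blotted for phospho-MEK1/2 (Ser218/Ser222) and phospho-ERK1/2 (T202/Y204). Primary antibodies were applied overnight in 5% BSA TBS-T.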

BRAF(F667E) + KSR2:MEK1 = BRAF(F667E) + KSR2:MEK1 (Homo sapiens, UniProt Q6VAB6); assay: bio-layer inferometry; assay type: binding; conditions: compound 25 μM
[6] = tested on: Phospho-AMPK in HCT116 cells; assay: phospho-AMPK western blot; assay type: cell-based; conditions: co-treatment with trametinib, 48 h
Procedure, shortened: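 HCT116 cells received test compound and/or a MEK inhibitor for 48 h. Lysates were western blotted for phospho-AMPK, phospho-ERK and total MEK, with primary antibodies overnight in 5% BSA TBS-T. Signal was detected by chemiluminescence on a CCD imager, and band intensities were quantified.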

[7] = tested on: ERK phosphorylation in HCT-116 cells; assay: phospho-ERK western blot; assay type: cell-based; conditions: APS-2-79 treatment
MEK1 = MEK1 (Oryctolagus cuniculus, UniProt P29678); assay: ATP^biotin probe-labelling competition; assay type: binding, rabbit; conditions: read-out: IC50 (ATP), MEK1; free ATP vs 2 μM ATP^biotin, KSR2-MEK1 complexes
Procedure, shortened: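 The probe transfers desthio-biotin onto active-site lysines of both KSR2 and MEK1. Biotin, total MEK and total KSR detected by western blot, giving probe-labelling versus ATP level for each partner.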

MEK1 (1-393) = MEK1 (1-393) (rabbit, UniProt P29678 1-393); assay: BLI
KSR2(KD):MEK1 complex = KSR2(KD):MEK1 complex (human | rabbit, UniProt Q6VAB6 634-950; P29678 1-393); assay: BLI

`COc1cc2ncnc(Nc3ccc(Oc4ccccc4)cc3)c2cc1OC.Cl` [APS-1-68-2, 6,7-Dimethoxy-N-(4-phenoxyphenyl)quinazolin-4-amine hydrochloride] was tested, and the “KSR2-MEK1 probe competition (in words)” value [1] was “competitor of probe-labelling”.

With `COc1ccc(Nc2ncnc3cc(OC)c(OC)cc23)cc1.Cl` [APS-1-70-1, 6,7-Dimethoxy-N-(4-methoxyphenyl)quinazolin-4-amine hydrochloride] the “KSR2-MEK1 probe competition (in words)” value [1] was “greatly diminished competition”.

With `COc1cc2ncnc(Nc3ccc(O)cc3)c2cc1OC.Cl` [APS-1-82-1, 4-((6,7-Dimethoxyquinazolin-4-yl)amino)phenol hydrochloride] the “KSR2-MEK1 probe competition (in words)” value [1] was “greatly diminished competition”.

In the case of `COc1cc2ncnc(Nc3ccc(OCc4ccccc4)cc3)c2cc1OC.O=C(O)C(F)(F)F` [APS-2-12, N-(4-(Benzyloxy)phenyl)-6,7-dimethoxyquinazolin-4-amine 2,2,2-trifluoroacetate], the “KSR2-MEK1 probe competition (in words)” value [1] is reported as “diminished”.

In the case of `COc1cc2nccc(Nc3ccc(Oc4ccccc4)cc3)c2cc1OC.Cl` [APS-2-16, 6,7-Dimethoxy-N-(4-phenoxyphenyl)quinolin-4-amine hydrochloride], the “KSR2-MEK1 probe competition (in words)” value [1] is reported as “moderately tolerated”.

With `COc1cc2ncnc(Nc3ccc(Oc4ccccc4)cc3C)c2cc1OC.O=C(O)C(F)(F)F` [APS-2-79, 6,7-Dimethoxy-N-(2-methyl-4-phenoxyphenyl)quinazolin-4-amine 2,2,2-trifluoroacetate] the “KSR-stimulated MEK and ERK phosphorylation” value ([2]; KSR(A690F) mutant) was “significantly diminished the activity”, the “KSR-stimulated MEK and ERK phosphorylation” value ([2]; wild-type KSR) was “suppressed” and the “KSR-stimulated MEK phosphorylation by RAF” value [3] was “markedly reduced”. The “MEK phosphorylation by RAF” value [4] was “inactive”, the “BRAF(V600E)-induced MAPK activation” value [5] was “does not affect” and the “assembly of BRAF(F667E) and KSR2-MEK1 (in words)” value (BRAF(F667E) + KSR2:MEK1) was “did not associate”. The Phospho-AMPK [6] was “remains unchanged” and the “enhancement in the IC90 of trametinib on ERK phosphorylation” value [7] was “twofold enhancement”.

`COc1cc2/c(=N/c3ccc(Oc4ccccc4)cc3)ncn(C)c2cc1OC` [APS-3-6, (Z)-N-(6,7-Dimethoxy-1-methylquinazolin-4(1H)-ylidene)-4-phenoxyaniline] was tested, and the “KSR2-MEK1 probe competition (in words)” value [1] was “greatly diminished”.

For `COc1cc2ncnc(Nc3ccc(Oc4ccccc4)c(C)c3C)c2cc1OC.Cl` [APS-3-77, N-(2,3-Dimethyl-4-phenoxyphenyl)-6,7-dimethoxyquinazolin-4-amine hydrochloride], the IC50 [1] was > 10 µM, the “KSR2-MEK1 probe competition (in words)” value [1] was “essentially inactive” and the “assembly of BRAF(F667E) and KSR2-MEK1 (in words)” value (BRAF(F667E) + KSR2:MEK1) was “did not impede”.

`Nc1ncnc2c1ncn2[C@@H]1O[C@H](COP(=O)(O)OP(=O)(O)OP(=O)(O)O)[C@@H](O)[C@H]1O` [ATP, reference compound] gave an IC50 ([1]; read-out: IC50 (ATP), KSR2, free ATP vs 2 μM ATP^biotin, KSR2-MEK1 complexes) of 86 µM and an IC50 (MEK1) of 133 µM.

B1: B-RAF (modified variant for high-yield expression in E. coli) (enzyme)
chain: RDSSDDWEIPDGQITVGQRIGSGSFGTVYKGKWHGDVAVKMLNVTAPTPQQLQAFKNEVGVLRKTRHVNILLFMGYSTKPQLAIVTQWCEGSSLYHHLHASETKFEMKKLIDIARQTARGMDYLHAKSIIHRDLKSNNIFLHEDNTVKIGDFGLATVKSRWSGSHQFEQLSGSILWMAPEVIRMQDSNPYSFQSDVYAFGIVLYELMTGQLPYSNINNRDQIIFMVGRGSLSPDLSKVRSNCPKRMKRLMAECLKKKRDERPSFPRILAEIEELARELSG
modifications: biotinylated with EZ-Link Sulfo-NHS-Biotin
B1 showed a Kd (MEK1 (1-393)) of 0.051 µM.

B2: B-RAF(F667E) (in the modified variant for E. coli expression) (enzyme)
chain: RDSSDDWEIPDGQITVGQRIGSGSFGTVYKGKWHGDVAVKMLNVTAPTPQQLQAFKNEVGVLRKTRHVNILLFMGYSTKPQLAIVTQWCEGSSLYHHLHASETKFEMKKLIDIARQTARGMDYLHAKSIIHRDLKSNNIFLHEDNTVKIGDFGLATVKSRWSGSHQFEQLSGSILWMAPEVIRMQDSNPYSFQSDVYAFGIVLYELMTGQLPYSNINNRDQIIEMVGRGSLSPDLSKVRSNCPKRMKRLMAECLKKKRDERPSFPRILAEIEELARELSG
modifications: biotinylated with EZ-Link Sulfo-NHS-Biotin
B2 gave a Kd (KSR2(KD):MEK1 complex) of 1.99 µM.
